# Screening results as filed in PubChem BioAssay.
# HCV NS3 hel inh: inhibitors of HCV NS3 helicase, primary screen, biochemical, Cy5 molecular beacon fluorescence | inhibition, % at 10.9 µM | AID 1800, 2009 | 290,000 compounds, 0.56% hits | NS3 helicase DNA unwinding;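 active = inhibition above the mean of all tested compounds plus 3 SD, set per campaign, cut at about 35% in these data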;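 also: 0% = DMSO wells and 100% = thioflavine S control wells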
#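 assay system = NS3 helicase fragment of HCV | buffer or medium = MOPS pH 6.5, MgCl2, DTT, Tween20, BSA | timing = 60 min unwinding reaction at 25 °C after ATP addition | signal = Cy5 beacon fluorescence read at start and 1 h | read-out basis = % inhibition of unwinding | control set = low DMSO, high thioflavine S at 110 µM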
# HSP90 inh: HSP90 inhibitors, primary screen, cell lysate, luminescence. Heat shock protein HSP 90 (rabbit reticulocyte lysate; luciferase refolding). Rabbit reticulocyte lysate, luciferase refolding luminescence, 3 h. inhibition, % at 5.6 µM. 290,000 compounds, 0.91% hits. AID 1789, 2009;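 active = inhibition above the screen-wide mean plus 3 SD, computed separately per campaign, cut at about 16% in these data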;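 also: 0% = DMSO wells and 100% = 60 µM geldanamycin wells; inhibitors lower the luminescence because luciferase stays unfolded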
# HSF1 inh: HSF1 inhibitors in luciferase reporter cells, primary screen, cell-based, NIH3T3, luminescence; 300,000 compounds, 0.77% hits; NIH3T3-HGL HSE-luciferase, MG132-induced, luminescence 8 h; active compounds read low; activity change, negative = inhibition, % at 7.5 µM (by protocol); AID 2098, 2009;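 active = more than half of replicate wells show activity change below -50%, luminescence cut by over half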;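 also: luciferase reports HSF-1 transcriptional activity via heat shock element; 0% = median of DMSO wells and -100% = zero luminescence signal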
# FID counter: compounds displacing fluorescent DNA intercalator, primary screen, artefact control for HCV NS3 helicase inhibitor project, biochemical, FID fluorescence; AID 1845, 2009; DNA fluorescent intercalator displacement; inhibition, % at 7.9 µM; 290,000 compounds, 0.17% hits; in the data active = inhibition above about 37%;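 also: 0% = vehicle and 100% = reference compound; higher means more ethidium bromide displaced from hairpin DNA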
# core dimer inh: inhibitors of HCV core protein dimerization, primary screen, biochemical, TR-FRET, high-throughput; 300,000 compounds, 0.33% hits; TR-FRET GST/Flag-core106 dimerization, 1536-well; AID 1899, 2009; inhibition, % at 5 µM;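 active = inhibition above the mean of all tested compounds plus 3 SD, set per screening campaign, cut at about 45% in these data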
#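 System: GST/Flag-tagged HCV core106 proteins. Incubation: compound-protein-antibody incubation 4 h at 22.5 °C. Technique: HTRF with 340 nm excitation, 617/671 nm emission. Medium: KF-containing HEPES buffer, pH 7.45, DTT, CHAPS, BSA. Read-out: inhibition (%) from 671 over 617 nm ratio. Also added: Eu(K)-anti-GST 90 ng/mL plus XL665-anti-Flag 1 µg/mL.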
# HSF-1 act: HSF-1 activators, primary screen, NIH3T3-HGL cells, MG132 stress, luminescence, single point; NIH3T3-HGL HSF-1 luciferase reporter, 8 h; 100% = twice DMSO control signal; activation, % at 9 µM; 300,000 compounds, 1.7% hits; AID 504408, 2011;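 active = mean replicate activation of at least 50% with a set share of replicates each reaching 50%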;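 also: 0% = median of the neutral control wells and 100% = twice that signal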
# HSP90 inh confirm: HSP90 inhibitors, confirmation, cell lysate, luminescence. shares compounds with HSP90 inh. rabbit reticulocyte lysate, luciferase refolding luminescence, 3 h. inhibition, % at 5.9 µM. 2,300 compounds, 64% hits. AID 1846, 2009; in the data active = inhibition above about 18%;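 also: 0% = vehicle wells and 100% = reference inhibitor wells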
# FLuc counter: firefly luciferase inhibitors, HSP90 counter-screen, confirmation, artefact control for HSP90 inhibitor project, biochemical, luminescence, triplicate | shares compounds with HSP90 inh | purified native firefly luciferase | inhibition, % at 5.9 µM | 2,300 compounds, 48% hits | AID 1847, 2009;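 active = inhibition above the mean inhibition of all tested sample wells plus 3 SD, cut at about 10% in these data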;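 also: 0% = DMSO with luciferase and 100% = wells lacking luciferase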
# Target sequence (P08659 whole entry, looked up): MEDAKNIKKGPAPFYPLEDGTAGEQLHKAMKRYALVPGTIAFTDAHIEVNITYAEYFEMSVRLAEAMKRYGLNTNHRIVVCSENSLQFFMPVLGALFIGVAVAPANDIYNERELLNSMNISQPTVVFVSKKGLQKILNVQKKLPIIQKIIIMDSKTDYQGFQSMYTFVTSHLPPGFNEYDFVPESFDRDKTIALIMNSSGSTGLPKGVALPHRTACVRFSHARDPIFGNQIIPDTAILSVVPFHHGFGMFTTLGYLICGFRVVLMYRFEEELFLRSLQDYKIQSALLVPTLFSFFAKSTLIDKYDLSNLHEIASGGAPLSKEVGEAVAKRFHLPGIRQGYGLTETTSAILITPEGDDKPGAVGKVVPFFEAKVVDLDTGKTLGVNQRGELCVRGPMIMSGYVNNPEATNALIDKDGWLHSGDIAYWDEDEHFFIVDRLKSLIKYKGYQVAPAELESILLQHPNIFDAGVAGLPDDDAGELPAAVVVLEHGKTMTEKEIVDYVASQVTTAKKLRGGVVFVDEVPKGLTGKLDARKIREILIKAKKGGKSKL
# * = called active by the depositor; nt = no result given. Compounds with a hit are over-represented: about 3.9% of the library has one in this group of screens.
SMILES,HCV NS3 hel inh,HSP90 inh,HSF1 inh,FID counter,core dimer inh,HSF-1 act,HSP90 inh confirm,FLuc counter
CC(=O)c1cccc(Nc2nc(-c3sc(N)nc3C)cs2)c1,28,52*,0,-5,-16,-3,1,-10
Cc1ccccc1-n1c(C)cc(/C=C(\C#N)C(=O)NCC2CCCO2)c1C (stereo unspecified),1,20*,-39,-32,-8,-53,37*,25*
COc1ccc(CC2(CO)CCN(S(=O)(=O)c3cccc4cccnc34)CC2)cc1,1,2,-1,-36,-2,8,nt,nt
CC(NC(=O)COc1cccnc1[N+](=O)[O-])c1ccc(F)cc1 (stereo unspecified),-6,30*,-11,1,9,-23,3,-6
O=c1cc(CSc2ccc(Cl)cc2)nc(-c2ccccc2)[nH]1,-3,2,19,-14,7,21,nt,nt
O=C(CN1C(=O)COc2ccccc21)Nc1ccc(N2CCOCC2)cc1,2,-2,-5,-6,-2,-1,nt,nt
O=C(c1cc([N+](=O)[O-])ccc1Cl)N1CCN(c2ccccn2)CC1,-9,0,5,-6,1,4,nt,nt
NC(=S)Nc1cccc(F)c1,-10,1,-1,0,-2,-5,nt,nt
CC(=O)c1ccc(NC(=O)CC2Nc3cccc4cccc(c34)NC2=O)cc1 (stereo unspecified),35,3,3,-15,3,3,nt,nt
c1ccc2c(C3=NNC(=NC4CC4)SC3)c[nH]c2c1,-11,19*,87,6,-8,157*,61*,38*
O=C(O)c1ccc(NS(=O)(=O)c2ccc3c(c2)C(=O)c2ccccc2C3=O)cc1,20,28*,-2,-10,5,-8,2,-7
Cc1cc(Br)ccc1NC(=O)C1CCN(C(=O)c2ccco2)CC1,-14,75*,-5,-16,8,15,-9,-11
O=C(C1CCCN(Cc2ccccc2F)C1)N1CCCC1 (stereo unspecified),20,-1,-8,-1,-9,-26,nt,nt
CC(C)C(C)N(Cc1cccc(C(=O)O)c1)C(=O)c1ccc2ccccc2n1 (stereo unspecified),nt,nt,-3,nt,0,7,nt,nt
CCCCn1c(SCC(=O)N2CCCC2)nc2cc(S(N)(=O)=O)ccc21,-5,-3,-3,-26,1,1,nt,nt
CC(C)(C)C(=O)Nc1ccc(-c2cc3cc(Cl)ccc3o2)cc1,2,40*,-54*,0,5,-61,24*,12*
CC(C)c1ccc(OCc2ccc(C(=O)N3CCCC3)o2)cc1,11,17*,28,-31,4,48,24*,-15
CN1CCN(CCCNC(=O)c2ccc3c(Cl)c4c(nc3c2)CCCC4)CC1,-8,-1,15,19,-25,4,nt,nt
CCOC(=O)C1(Cc2cccc(OC)c2)CCN(Cc2cccnc2)CC1,-6,-1,-6,-8,-2,-4,nt,nt
Cc1c(Cl)c([N+](=O)[O-])nn1CC(=O)N1CCc2ccccc2C1,-20,-6,6,3,-7,4,nt,nt
COc1ccc(OC)c(/C(C)=N/Nc2ccc(C(=O)O)cc2)c1,-8,36*,3,-6,-12,6,25*,33*
CC(O)CNC(=S)Nc1ccccc1 (stereo unspecified),6,23*,-5,-7,3,0,-6,-13
CC(=O)N(/N=C1\Sc2ccccc2C1=O)c1ccccc1C,-7,35*,17,-1,29,26,74*,-26
O=C1c2ccccc2S(=O)(=O)N1Cc1nc2ccccc2s1,-9,37*,-23,-4,-4,-25,21*,-5
O=C(NCCc1cccc(Cl)c1)c1cc2ccccc2oc1=O,12,-5,187,-6,0,278*,nt,nt
COc1ccc(CC(=O)Oc2cc(C)[nH]c(=O)c2[N+](=O)[O-])cc1,-9,-6,nt,4,-5,nt,nt,nt
